Assay results taken from ChEMBL document CHEMBL1123670, “Inhibitors of cyclic AMP phosphodiesterase. 2. Structural variations of N-cyclohexyl-N-methyl-4-[(1,2,3,5-tetrahydro- 2-oxoimidazo[2,1-b]quinazolin-7-yl)-oxy]butyramide (RS-82856)” (J Med Chem, 1987).
pIC50: −log10 of the molar value.

Tests used:
Homo sapiens = organism: Homo sapiens; experiment: Ratio of IC50 of inhibition of platelet aggregation to IC50 of inhibition of platelet PDE (Efficacy index); type: functional
In short: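 Efficacy index is the IC50 for inhibition of ADP-induced platelet aggregation divided by the IC50 for human platelet PDE inhibition. Both IC50s come from graphical dose-response curves (five concentrations, triplicate).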

[1] = Inhibition of ADP-induced platelet aggregation; type: functional
In short: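 ADP-induced platelet aggregation. Read-out is the rate of change in percentage transmission of the primary aggregation phase after 5 min incubation. Each agent tested at five concentrations in triplicate, with experiments repeated at least twice using platelets from different donors. IC50 (μM) determined graphically.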

[2] = molecular target: Phosphodiesterase; PDE3 & PDE4 (Homo sapiens) (UniProt P27815+Q14432+Q08499+Q07343+Q13370+Q08493); experiment: In vivo inhibition of cyclic AMP phosphodiesterase from dog heart
In short: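 Cyclic AMP phosphodiesterase prepared from human platelets (IC50, nM) or from rat or dog heart tissue (IC25, nM). Each agent tested at five inhibitor concentrations in triplicate. IC50/IC25 read graphically from the dose-response curve.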

Phosphodiesterase 3 = Phosphodiesterase 3 (Homo sapiens, UniProt Q14432+Q13370); experiment: In vitro inhibition of cyclic AMP phosphodiesterase from human platelets
[3] = Canis lupus familiaris; target entry is the homologue from another species; in the assay text read “In vitro” for “In vivo”
[4] = Canis lupus familiaris; in the assay text read “In vitro” for “In vivo”; target entry is the homologue from another species

SMILES	pIC50 [1]	IC25 [2, 3]	IC50 (Phosphodiesterase 3)	IC25 [2, 4]	Ratio (Homo sapiens)
CN(C(=O)CCCOc1ccc2c(c1)CN1CC(=O)NC1=N2)C1CCC(O)CC1 (centres undefined)	4.60	0.29 µM	0.12 µM	–	208
CN(C(=O)CCCOc1ccc2c(c1)CN1C(=N2)NC(=O)[C@H]1CO)C1CCCCC1	5.16	0.072 µM	0.0185 µM	–	373
CN(C(=O)CCCOc1ccc2c(c1)NC1=NC(=O)CN1C2)C1CCCCC1	4.59	0.064 µM	0.15 µM	–	173
C[C@@H]1C(=O)NC2=Nc3ccc(OCCCC(=O)N(C)C4CCCCC4)cc3CN21	6.44	0.027 µM	0.0054 µM	–	66
CC1c2cc(OCCCC(=O)N(C)C3CCCCC3)ccc2NC2=NC(=O)CN21 (centres undefined)	6.89	–	0.0059 µM	0.014 µM	22
COC(=O)CN(C(=O)CCCOc1ccc2c(c1)CN1CC(=O)NC1=N2)C1CCCCC1	6.15	0.01 µM	0.002 µM	–	350
O=C1CN2Cc3cc(OCCCc4nnnn4C4CCCCC4)ccc3N=C2N1	6.00	–	0.0045 µM	0.018 µM	222
COCCN(C(=O)CCCOc1ccc2c(c1)CN1CC(=O)NC1=N2)C1CCCCC1	6.98	–	0.0013 µM	< 0.01 µM	81
CN(C(=O)OCCOc1ccc2c(c1)CN1CC(=O)NC1=N2)C1CCCCC1	5.82	–	0.013 µM	0.058 µM	115
O=C1CN2Cc3cc(OCCCC(=O)N(CCCCCCO)C4CCCCC4)ccc3N=C2N1	5.40	0.002 µM	0.0036 µM	–	1111
O=C1CN2Cc3cc(OCCCC(=O)N(CCN4CCOCC4)C4CCCCC4)ccc3N=C2N1	6.00	0.032 µM	0.0041 µM	–	243
O=C1CN2Cc3cc(OCCCC(=O)N(CCCO)C4CCCCC4)ccc3N=C2N1	5.77	–	0.006 µM	0.017 µM	283
CN(C(=O)CCCOc1ccc2c(c1)CN1CC(=O)NC1=N2)C1CCCCCCC1	6.72	–	0.0022 µM	0.0016 µM	86
CN(C(=O)CCCOc1ccc2c(c1)CN1C(=N2)NC(=O)C1(C)C)C1CCCCC1	5.37	–	0.47 µM	2.4 µM	9
NC(=O)CN(C(=O)CCCOc1ccc2c(c1)CN1CC(=O)NC1=N2)C1CCCCC1	4.70	0.1 µM	0.011 µM	–	1818
O=C1CN2Cc3cc(OCCCC(=O)N(CCn4ccnc4)C4CCCCC4)ccc3N=C2N1	5.44	–	0.0056 µM	0.007 µM	642
CC[C@@H]1C(=O)NC2=Nc3ccc(OCCCC(=O)N(C)C4CCCCC4)cc3CN21	5.25	–	0.37 µM	0.62 µM	15
CN(C(=O)CCCS(=O)(=O)c1ccc2c(c1)CN1CC(=O)NC1=N2)C1CCCCC1	4.24	6.6 µM	3.1 µM	–	19
O=C1CN2Cc3cc(OCCCC(=O)OC4CCCCC4)ccc3N=C2N1	5.47	–	0.018 µM	0.043 µM	168
CN(C(=O)CCCOc1ccc2c(c1)CN1C(=N2)NC(=O)[C@@H]1CO)C1CCCCC1	4.81	–	0.0275 µM	0.09 µM	563
CC(O)[C@H]1C(=O)NC2=Nc3ccc(OCCCC(=O)N(C)C4CCCCC4)cc3CN21 (some centres undefined)	4.66	1.7 µM	1 µM	–	22
CN(C(=O)CCCOc1ccc2c(c1)CN1C(=O)CNC1=N2)C1CCCCC1	3.92	–	15 µM	1.6 µM	8

Continued by rising pIC50 [1], values first:

pIC50 [1]	IC25 [2, 3]	IC50 (Phosphodiesterase 3)	IC25 [2, 4]	SMILES	Ratio (Homo sapiens)
3.82	–	4.4 µM	1.7 µM	CN(C(=O)CCCOc1ccc2c(c1)CN1C(=O)C(=O)NC1=N2)C1CCCCC1	34
4.05	–	1.2 µM	–	CN(C)C(=O)CCCOc1ccc2c(c1)CN1CC(=O)NC1=N2	75
4.09	0.026 µM	0.012 µM	–	O=C1CN2Cc3cc(OCCCC(=O)N(C(CO)CO)C4CCCCC4)ccc3N=C2N1	6833
4.22	–	2 µM	1.5 µM	CN(C(=O)CCCOc1cccc2c1CN1CC(=O)NC1=N2)C1CCCCC1	30
4.27	–	1.6 µM	3.7 µM	CC(O)[C@@H]1C(=O)NC2=Nc3ccc(OCCCC(=O)N(C)C4CCCCC4)cc3CN21 (some centres undefined)	34
4.30	–	0.76 µM	3.7 µM	CN(C(=O)CCCOc1ccc2c(c1)CN1C(=N2)NC(=O)C12CC2)C1CCCCC1	66
4.33	0.38 µM	0.69 µM	–	NC(=O)CCCOc1ccc2c(c1)CN1CC(=O)NC1=N2	68
4.60	–	0.14 µM	0.26 µM	CN(C(=O)CCCSc1ccc2c(c1)CN1CC(=O)NC1=N2)C1CCCCC1	178
5.00	–	0.072 µM	0.18 µM	O=C1CN2Cc3cc(OCCCC(=O)NC4CCCCC4)ccc3N=C2N1	139
5.07	–	0.017 µM	0.78 µM	CN(C(=O)NCCOc1ccc2c(c1)CN1CC(=O)NC1=N2)C1CCCCC1	506
5.09	0.45 µM	0.58 µM	–	CC[C@H]1C(=O)NC2=Nc3ccc(OCCCC(=O)N(C)C4CCCCC4)cc3CN21	14
5.18	–	0.2 µM	0.22 µM	CN(C(=O)CCCCc1ccc2c(c1)CN1CC(=O)NC1=N2)C1CCCCC1	33
5.57	–	0.0049 µM	0.0023 µM	O=C1CN2Cc3cc(OCCCC(=O)N(CCCCCO)C4CCCCC4)ccc3N=C2N1	551
5.80	0.44 µM	0.24 µM	–	CCOC(=O)CCCOc1ccc2c(c1)CN1CC(=O)NC1=N2	6.7
6.33	0.078 µM	0.026 µM	–	C[C@H]1C(=O)NC2=Nc3ccc(OCCCC(=O)N(C)C4CCCCC4)cc3CN21	18
6.60	0.0042 µM	0.001 µM	–	CN(C(=O)CCCOc1ccc2c(c1)CN1CC(=O)NC1=N2)C1CCCCCC1	250
6.74	0.0052 µM	0.0015 µM	–	CCN(C(=O)CCCOc1ccc2c(c1)CN1CC(=O)NC1=N2)C1CCCCC1	120
6.82	–	0.0027 µM	0.045 µM	C=c1c(=O)[nH]c2n1Cc1cc(OCCCC(=O)N(C)C3CCCCC3)ccc1N=2	55.5
